Experimental data reported in ChEMBL document CHEMBL4715736, “Identification of anticancer agents based on the thieno[2,3-b]pyridine and 1H-pyrazole molecular scaffolds” (2016).

Experiments:
Format in all cases: functional
[1] = system: HOP-62; experiment: Growth inhibition of human HOP-62 cells assessed as cell growth at 0.01 uM incubated for 48 hrs by sulforhodamine B assay relative to control; settings: read-out: Activity
[2] = system: NCI-H23; experiment: Growth inhibition of human NCI-H23 cells assessed as cell growth at 1 uM incubated for 48 hrs by sulforhodamine B assay relative to control; settings: read-out: Activity
[3] = system: SF-268; experiment: Growth inhibition of human SF-268 cells incubated for 48 hrs by sulforhodamine B assay
Outline: (§1)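 NCI DTP 60-line human tumour panel. Dose-response curves were run only for ligands active in the initial 10 µM screen. GI50 (concentration giving 50% of maximal inhibition of proliferation) and TGI (concentration giving total growth inhibition) were derived from these curves.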

[4] = system: Hs-578T; experiment: Growth inhibition of human Hs-578T cells assessed as cell growth at 0.01 uM incubated for 48 hrs by sulforhodamine B assay relative to control; settings: read-out: Activity
[5] = system: MCF7; experiment: Growth inhibition of human MCF7 cells assessed as cell growth at 0.1 uM incubated for 48 hrs by sulforhodamine B assay relative to control; settings: read-out: Activity
[6] = system: 786-0; experiment: Growth inhibition of human 786-0 cells assessed as cell growth at 1 uM incubated for 48 hrs by sulforhodamine B assay relative to control; settings: read-out: Activity
Outline: (§2)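 NCI Developmental Therapeutics Program NCI60 panel. Compounds that were active in the 10 µM one-dose screen went on to dose–response testing. Growth at each concentration is expressed relative to untreated control (100%). GI50 (concentration giving 50% of maximal inhibition of proliferation) and TGI (concentration giving total growth inhibition) were derived from the curves.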

[7] = system: NCI-H226; experiment: Growth inhibition of human NCI-H226 cells assessed as cell growth at 1 uM incubated for 48 hrs by sulforhodamine B assay relative to control; settings: read-out: Activity
[8] = system: UO-31; experiment: Growth inhibition of human UO-31 cells assessed as cell growth at 100 uM incubated for 48 hrs by sulforhodamine B assay relative to control; settings: read-out: Activity
[9] = system: SN12C; experiment: Growth inhibition of human SN12C cells assessed as cell growth at 0.1 uM incubated for 48 hrs by sulforhodamine B assay relative to control; settings: read-out: Activity
[10] = system: 786-0; experiment: Growth inhibition of human 786-0 cells incubated for 48 hrs by sulforhodamine B assay; outline: as §2
[11] = system: Malme-3M; experiment: Growth inhibition of human Malme-3M cells incubated for 48 hrs by sulforhodamine B assay
Outline: (§3)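 NCI60 panel at the NCI Developmental Therapeutics Program. Only compounds active in the 10 µM screen went to dose-response testing. GI50, the concentration giving 50% of maximal inhibition of proliferation, and TGI, the concentration giving total growth inhibition, were derived from the dose-response curves.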

[12] = system: PC-3; experiment: Growth inhibition of human PC-3 cells assessed as cell growth at 100 uM incubated for 48 hrs by sulforhodamine B assay relative to control; settings: read-out: Activity
[13] = system: K562; experiment: Growth inhibition of human K562 cells incubated for 48 hrs by sulforhodamine B assay; outline: as §3
[14] = system: SW-620; experiment: Growth inhibition of human SW-620 cells assessed as cell growth at 0.1 uM incubated for 48 hrs by sulforhodamine B assay relative to control; settings: read-out: Activity
[15] = system: IGROV-1; experiment: Growth inhibition of human IGROV-1 cells assessed as cell growth at 0.01 uM incubated for 48 hrs by sulforhodamine B assay relative to control; settings: read-out: Activity
[16] = system: UACC-62; experiment: Growth inhibition of human UACC-62 cells assessed as cell growth at 0.01 uM incubated for 48 hrs by sulforhodamine B assay relative to control; settings: read-out: Activity
[17] = system: MDA-MB-468; experiment: Growth inhibition of human MDA-MB-468 cells assessed as cell growth at 100 uM incubated for 48 hrs by sulforhodamine B assay relative to control; settings: read-out: Activity
[18] = system: NCI-H460; experiment: Growth inhibition of human NCI-H460 cells assessed as cell growth at 0.1 uM incubated for 48 hrs by sulforhodamine B assay relative to control; settings: read-out: Activity
[19] = system: OVCAR-3; experiment: Growth inhibition of human OVCAR-3 cells assessed as cell growth at 0.01 uM incubated for 48 hrs by sulforhodamine B assay relative to control; settings: read-out: Activity
[20] = system: SF-268; experiment: Growth inhibition of human SF-268 cells assessed as cell growth at 1 uM incubated for 48 hrs by sulforhodamine B assay relative to control; settings: read-out: Activity
[21] = system: DU-145; experiment: Growth inhibition of human DU-145 cells assessed as cell growth at 1 uM incubated for 48 hrs by sulforhodamine B assay relative to control; settings: read-out: Activity; outline: as §2
[22] = system: UO-31; experiment: Growth inhibition of human UO-31 cells incubated for 48 hrs by sulforhodamine B assay; outline: as §1
[23] = system: UACC-257; experiment: Growth inhibition of human UACC-257 cells assessed as cell growth at 0.1 uM incubated for 48 hrs by sulforhodamine B assay relative to control; settings: read-out: Activity
[24] = system: OVCAR-4; experiment: Growth inhibition of human OVCAR-4 cells assessed as cell growth at 100 uM incubated for 48 hrs by sulforhodamine B assay relative to control; settings: read-out: Activity
[25] = system: ACHN; experiment: Growth inhibition of human ACHN cells assessed as cell growth at 0.1 uM incubated for 48 hrs by sulforhodamine B assay relative to control; settings: read-out: Activity
[26] = system: SK-MEL-5; experiment: Growth inhibition of human SK-MEL-5 cells assessed as cell growth at 0.01 uM incubated for 48 hrs by sulforhodamine B assay relative to control; settings: read-out: Activity
[27] = system: SNB-75; experiment: Growth inhibition of human SNB-75 cells assessed as cell growth at 0.1 uM incubated for 48 hrs by sulforhodamine B assay relative to control; settings: read-out: Activity
[28] = system: HCC 2998; experiment: Growth inhibition of human HCC 2998 cells assessed as cell growth at 1 uM incubated for 48 hrs by sulforhodamine B assay relative to control; settings: read-out: Activity; outline: as §2
[29] = system: 786-0; experiment: Growth inhibition of human 786-0 cells assessed as cell growth at 0.01 uM incubated for 48 hrs by sulforhodamine B assay relative to control; settings: read-out: Activity; outline: as §2
[30] = system: NCI-H322M; experiment: Growth inhibition of human NCI-H322M cells assessed as cell growth at 0.01 uM incubated for 48 hrs by sulforhodamine B assay relative to control; settings: read-out: Activity
[31] = system: HOP-62; experiment: Growth inhibition of human HOP-62 cells incubated for 48 hrs by sulforhodamine B assay; outline: as §3
[32] = system: Hs-578T; experiment: Growth inhibition of human Hs-578T cells assessed as cell growth at 1 uM incubated for 48 hrs by sulforhodamine B assay relative to control; settings: read-out: Activity
[33] = system: RXF 393; experiment: Growth inhibition of human RXF 393 cells assessed as cell growth at 100 uM incubated for 48 hrs by sulforhodamine B assay relative to control; settings: read-out: Activity
[34] = system: ACHN; experiment: Growth inhibition of human ACHN cells assessed as cell growth at 100 uM incubated for 48 hrs by sulforhodamine B assay relative to control; settings: read-out: Activity
[35] = system: UACC-257; experiment: Growth inhibition of human UACC-257 cells assessed as cell growth at 100 uM incubated for 48 hrs by sulforhodamine B assay relative to control; settings: read-out: Activity
[36] = read-out: LC50 (the source's name)

SMILES: Nc1c(C(=O)Nc2ccccc2)sc2nc3c(cc12)CN(Cc1ccccc1)CC3
- growth at 0.01 µM [1]: 89%
- growth at 1 µM [2]: 101%
- GI50 [3]: 5.62 µM
- LC50 (concentration killing 50% of cells) [3]: > 100 µM
- TGI [3]: > 100 µM
- growth at 0.01 µM [4]: 88%
- growth at 0.1 µM [5]: 86%
- growth at 1 µM [6]: 106%
- growth at 1 µM [7]: 92%
- growth at 100 µM [8]: 32%
- growth at 0.1 µM [9]: 94%
- GI50 [10]: 13 µM
- TGI [10]: > 100 µM
- CC50 [10, 36]: > 100 µM
- GI50 [11]: 3.8 µM
- LC50 [11]: > 100 µM
- TGI [11]: > 100 µM
- growth at 100 µM [12]: 23%
- GI50 [13]: 9.1 µM
- LC50 (concentration killing 50% of cells) [13]: > 100 µM
- TGI [13]: > 100 µM
- growth at 0.1 µM [14]: 97%
- growth at 0.01 µM [15]: 95%
- growth at 0.01 µM [16]: 95%
- growth at 100 µM [17]: 22%
- growth at 0.1 µM [18]: 102%
- growth at 0.01 µM [19]: 98%
- growth at 1 µM [20]: 85%
- growth at 1 µM [21]: 74%
- GI50 [22]: 6.14 µM
- TGI [22]: > 100 µM
- CC50 [22, 36]: > 100 µM
- growth at 0.1 µM [23]: 95%
- growth at 100 µM [24]: -19%
- growth at 0.1 µM [25]: 91%
- growth at 0.01 µM [26]: 104%
- growth at 0.1 µM [27]: 83%
- growth at 1 µM [28]: 105%
- growth at 0.01 µM [29]: 96%
- growth at 0.01 µM [30]: 93%
- GI50 [31]: 4.11 µM
- LC50 [31]: > 100 µM
- TGI [31]: 33.3 µM
- growth at 1 µM [32]: 78%
- growth at 100 µM [33]: -5%
- growth at 100 µM [34]: 10%
- growth at 100 µM [35]: 44%
